# Compounds with a hit are over-represented: about 1.5% of the library has one in this group of screens.
# INS-1E GSIS act: primary screen for activators of insulin secretion dependent on glucose, INS-1E cells, GLuc reporter luminescence; activation, % at 16.6 µM; INS-1E GLuc reporter insulin secretion, 2-3 h; actives 0.61% (n = 370,000); AID 743287;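 active = lowest replicate activation of at least 40%, so every replicate reaches that level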;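 note: 0% = median of neutral control wells and 100% = median of IBMX positive control wells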
# AF4-AF9 inh: blocks AF4 peptide binding to human AF9; AlphaScreen, biotin-AF4 peptide binding to FLAG-AF9; inhibition, % at 10 µM; actives 0.47% (n = 350,000); AID 651704;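 active = every replicate reaching a set inhibition limit, whatever the replicate mean, cut at about 25% in these data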;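 note: 0% = plate neutral control median and 100% = total signal loss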
# RAD52 inh: RAD52 (human) annealing inhibition; recombinant RAD52 DNA annealing, FRET fluorescence; inhibition, % at 18.7 µM; actives 0.46% (n = 360,000);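 active = every replicate showing at least 50% inhibition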
# S100A4 inh HTS: blocks human S100A4 binding to myosin IIA peptide | P26447 | S100A4/TAMRA-MyoIIA peptide fluorescence polarization | inhibition, % at 10.7 µM | actives 0.14% (n = 360,000);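 active = mean inhibition of at least 70% across replicates, with every replicate also reaching that level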
# Target sequence (P26447 whole entry, looked up): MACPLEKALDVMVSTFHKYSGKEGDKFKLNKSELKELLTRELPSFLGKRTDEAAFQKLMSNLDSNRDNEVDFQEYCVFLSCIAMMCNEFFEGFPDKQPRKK
#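 Test system: S100A4 monomer protein. Medium: HEPES buffer with Ca2+, pH 7.2. Reagent: fluorescent myosin IIA peptide, 5 nM. Compound dosing: single-point compound testing. Timing: 5 min between mix addition and reading. Benchmarks: DMSO neutral and TFP positive wells.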
# ERAP1 HTS inh: inhibitors of human ERAP1 aminopeptidase. Q9NZ08. recombinant ERAP1, Leu-AMC fluorescence, 60 min. inhibition, % at 10.7 µM. actives 0.15% (n = 340,000);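 active = mean replicate inhibition of at least 30%, or all replicates individually reaching that 30% level; inactive = mean below 30% and not every replicate reaching it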;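 note: 0% = neutral control wells and 100% = L-leucinethiol positive control wells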
# * = called active by the depositor; . = no result given; ! = a repeat was not active.
SMILES,INS-1E GSIS act,AF4-AF9 inh,RAD52 inh,S100A4 inh HTS,ERAP1 HTS inh
Cn1c(=O)c2[nH]cnc2n(C)c1=O,11,-2,-12,-13,-1
COC(=O)c1ccc(Oc2ccc(C(F)(F)F)cn2)cc1,56*,-6,-11,-3,-2
CC(/C=C1\SC(=S)N(C(C(=O)O)c2ccccc2)C1=O)=C\c1ccccc1 (stereo not given),21,-1,-36,1,30*
Cc1cc(Br)ccc1NC(=O)CNC(=O)c1cnn(C)c1,-9,-1,2,-2,4
C[C@H]1CC=CC[C@H](c2ccc3c(c2)OCO3)NC(=O)[C@@H](Cc2ccccc2)N(C)C(=O)c2ccccc2O1 (mixture of isomers),-23,.,.,.,.
C[C@H]1CN([C@@H](C)CO)C(=O)c2cc(NC(=O)Cn3cnnn3)ccc2O[C@H]1CN(C)Cc1ccc(Cl)c(Cl)c1,1,2,10,-8,3
COc1ccc(-n2sc3ccccc3c2=O)cc1,87*,-14,-11,-9,75*
Cc1ccc(C(=O)N/C(=C\c2ccccc2)C(=O)OCc2ccccc2)cc1,-23,.,.,.,.
NC(=O)COC(=O)c1cccnc1Nc1ccccc1F,36,-2,-9,0,3
C=CCn1c(C)csc1=Nc1ccccc1C,-1,27*,-2,0,0
C[C@@H]1COCc2cn(nn2)CC[C@H](Cc2ccccc2)C(=O)N1,16,.,.,.,.
CCCC#Cc1cnc2c(c1)C(=O)N([C@H](C)CO)C[C@H](C)[C@H](CN(C)Cc1ccc3c(c1)OCO3)O2,-9,.,.,.,.
Cc1ccc(S(=O)(=O)NNC(=O)c2cccc(O)c2)cc1,8,48*,-9,14,0
C[C@]12CC[C@@H]3c4ccc(O[C@@H]5O[C@H](C(=O)O)[C@@H](O)[C@H](O)[C@H]5O)cc4CC[C@H]3[C@@H]1C[C@@H](O)[C@@H]2O,1,-3,5,-1,-1
C[C@@H]1CCCCO[C@H](CN(C)CC2CCCCC2)[C@H](C)CN([C@@H](C)CO)C(=O)c2cc(NC(=O)Cc3ccccc3)ccc2O1,1,6,8,-6,7
Cc1nc(N)c(C#N)c(-c2cccnc2)c1-c1ccccc1,41*,-2,-19,-5,-2
CCC(=O)N1CCc2cc(OC)c(OC)cc2C1COc1ccccc1OC (stereo not given),48*,-1,-19,0,-4
C[C@@H]1CCCCO[C@@H](CN(C)S(=O)(=O)c2cccs2)[C@@H](C)CN([C@@H](C)CO)C(=O)c2cc(NS(=O)(=O)c3cn(C)cn3)ccc2O1,18,-3,111*,-7,3
Fc1cccc(CN2[C@@H]3CNC[C@H]2C3c2ccc(-c3ccncc3)cc2)c1 (stereo not given in full),-7,30*!,65*!,-3,0
OCC(CCc1c[nH]c2ccccc12)c1c[nH]c2ccccc12 (stereo not given),-7,41*,-3,2,1
CNc1nc(SCC(=O)Nc2ccccc2)nc(N2CCOCC2)n1,12,0,-7,-3,2
O=C(Nc1ccc(F)cc1)N1CCCCN2[C@@H](CO)[C@H](c3ccc(C#Cc4ccccn4)cc3)[C@@H]2C1,-24,-1,-15,-10,5
CCCNC(=O)N1C[C@H](O)COC[C@@H]2O[C@H](CC(=O)NCCCN3CCOCC3)CC[C@H]21,20,-3,3,13,-4
COc1ccc2c3c(n(C)c2c1)[C@H](CO)N(C(=O)Nc1ccccc1F)CC31CCN(C(=O)c2ccccc2)CC1,-6,1,.,.,.
CC(C)NC(=O)C1(C)CSCC(=O)N1Cc1cccs1 (stereo not given),5,-1,-11,-4,.
